Test results: ChEMBL document CHEMBL3351711, “Design, synthesis and biological evaluation of novel 6H-benzo[c]chromen-6-one, and 7,8,9,10-tetrahydro-benzo[c]chromen-6-one derivatives as potential cholinesterase inhibitors” (Bioorg Med Chem, 2014)

Legend:
[1] = species on record: Homo sapiens; assay: Selectivity index, ratio of IC50 for human recombinant BuChE to IC50 for human recombinant AChE
[2] = target: Acetylcholinesterase (Homo sapiens, UniProt P22303); assay: Inhibition of human recombinant AChE using acetylthiocholine iodide substrate incubated for 15 mins by spectrophotometry based Ellman's method
Acetylcholinesterase, sequence (P22303 whole entry): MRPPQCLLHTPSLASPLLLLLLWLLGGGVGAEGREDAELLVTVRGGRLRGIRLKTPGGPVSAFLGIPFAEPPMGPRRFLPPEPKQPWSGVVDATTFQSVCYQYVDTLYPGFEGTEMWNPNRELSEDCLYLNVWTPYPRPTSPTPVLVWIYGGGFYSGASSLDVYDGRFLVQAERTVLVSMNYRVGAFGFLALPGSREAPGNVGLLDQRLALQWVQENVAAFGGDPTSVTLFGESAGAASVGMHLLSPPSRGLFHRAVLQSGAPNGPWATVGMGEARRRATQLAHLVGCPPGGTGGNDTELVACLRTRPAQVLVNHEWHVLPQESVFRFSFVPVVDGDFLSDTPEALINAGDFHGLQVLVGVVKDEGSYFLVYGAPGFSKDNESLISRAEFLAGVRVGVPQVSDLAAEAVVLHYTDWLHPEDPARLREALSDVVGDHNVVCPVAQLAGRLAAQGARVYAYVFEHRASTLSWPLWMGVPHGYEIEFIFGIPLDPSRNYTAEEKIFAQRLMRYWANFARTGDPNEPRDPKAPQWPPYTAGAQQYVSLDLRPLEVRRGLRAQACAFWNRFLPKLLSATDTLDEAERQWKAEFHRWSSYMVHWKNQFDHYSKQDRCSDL

[3] = target: Cholinesterase (Homo sapiens, UniProt P06276); assay: Inhibition of human recombinant BuChE using butyrylthiocholine iodide substrate incubated for 15 mins by spectrophotometry based Ellman's method
Cholinesterase, sequence (P06276 whole entry): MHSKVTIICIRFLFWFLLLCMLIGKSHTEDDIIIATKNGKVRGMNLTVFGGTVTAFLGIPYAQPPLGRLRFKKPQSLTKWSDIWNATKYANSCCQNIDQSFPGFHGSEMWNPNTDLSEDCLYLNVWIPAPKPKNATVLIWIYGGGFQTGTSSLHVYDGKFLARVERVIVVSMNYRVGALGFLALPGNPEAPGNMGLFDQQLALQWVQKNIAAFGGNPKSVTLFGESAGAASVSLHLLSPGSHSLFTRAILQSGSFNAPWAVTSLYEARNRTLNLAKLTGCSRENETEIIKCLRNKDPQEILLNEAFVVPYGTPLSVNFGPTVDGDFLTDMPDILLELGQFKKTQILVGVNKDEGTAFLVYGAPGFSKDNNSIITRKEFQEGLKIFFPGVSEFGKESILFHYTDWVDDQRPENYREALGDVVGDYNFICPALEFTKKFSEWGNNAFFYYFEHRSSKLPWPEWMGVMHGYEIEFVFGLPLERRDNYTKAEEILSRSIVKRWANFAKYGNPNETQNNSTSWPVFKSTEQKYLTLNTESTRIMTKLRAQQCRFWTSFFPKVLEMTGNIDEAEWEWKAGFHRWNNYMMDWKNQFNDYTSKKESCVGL

[4] = tested on: Rattus norvegicus; assay: Antagonism of scopolamine-induced passive avoidance in Wistar rat assessed as latency of visiting dark box measured for 5 mins at 1 mg/kg, po dosed 30 mins after scopolamine challenge and measured 1 hr post dose; assay type: functional
Method in brief: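 Rats, 10 per compound. Scopolamine 1 mg/kg ip given 30 min before the test compound (1 mg/kg oral). One hour after dosing, rats placed in the illuminated compartment with the door closed for 30 s habituation. Door then opens automatically and latency to enter the dark box is timed over 5 min. Antagonism (%) is scaled against the latency difference between no-scopolamine and scopolamine-only groups, taken as 100%.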

[5] = species on record: Homo sapiens; assay: Selectivity index, ratio of IC50 for human recombinant AChE to IC50 for human recombinant BuChE
Method in brief: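 Modified Ellman assay in Tris-HCl pH 8.0 with DTNB (0.34 mM final). Human recombinant AChE (0.4 U/mL solution) with acetylthiocholine iodide; human recombinant BuChE (1.6 U/mL solution) with butyrylthiocholine iodide (1.5 mM final). 15 min at 27 °C, read at 412 nm against enzyme-free blank and inhibitor-free control, in triplicate. IC50s fitted by sigmoidal Hill slope; ratio of the two IC50s.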

In the case of `COc1cccc(CC2CCN(CCCOc3ccc4c(c3)oc(=O)c3ccccc34)CC2)c1`, the Ratio IC50 [1] is reported as > 2, the IC50 [2] is reported as 18.5 µM and the IC50 [3] is reported as > 40 µM.
For `O=c1oc2cc(OCCCCN3CCC(Cc4ccccc4)CC3)ccc2c2ccccc12`, the Ratio IC50 [1] was > 2, the IC50 [2] was 14.2 µM and the IC50 [3] was > 40 µM.
With `COc1cccc(CN2CCN(CCCCOc3ccc4c5c(c(=O)oc4c3)CCCC5)CC2)c1` the Ratio IC50 [1] was 2.7, the IC50 [2] was 8.7 µM and the IC50 [3] was 23.4 µM.
With `O=c1oc2cc(OCCN3CCC(Cc4ccccc4)CC3)ccc2c2c1CCCC2` the Ratio IC50 [1] was > 5, the IC50 [2] was 8.1 µM and the IC50 [3] was > 40 µM.
With `COc1cccc(CN(C)CCCOc2ccc3c(c2)oc(=O)c2ccccc23)c1` the Ratio IC50 [1] was 1.4, the IC50 [2] was 20.9 µM and the IC50 [3] was 29.2 µM.
Work on `CCN(C)C(=O)Oc1cccc([C@H](C)N(C)C)c1` (racemic) [RIVASTIGMINE] yielded an inhibition in vivo at 1 mg/kg [4] of 85%.
With `COc1cccc(CN2CCN(CCCOc3ccc4c5c(c(=O)oc4c3)CCCC5)CC2)c1` the Ratio IC50 [1] was 2.9, the IC50 [2] was 6.2 µM and the IC50 [3] was 18.4 µM.
With `COc1cccc(CC2CCN(CCCOc3ccc4c5c(c(=O)oc4c3)CCCC5)CC2)c1` the Ratio IC50 [1] was > 8, the IC50 [2] was 4.9 µM and the IC50 [3] was > 40 µM.
`O=c1oc2cc(OCCN3CCN(Cc4ccccc4)CC3)ccc2c2ccccc12` was tested, and the Ratio IC50 [1] was 13.4, the IC50 [2] was 0.9 µM and the IC50 [3] was 12.1 µM.
`COc1cc(C(C)N(C)C)cc2oc(=O)c3ccccc3c12` (racemic) gave a Ratio IC50 [1] of 7.5 and an inhibition in vivo at 1 mg/kg [4] of 71%.
`COc1cccc(CN2CCN(CCCOc3ccc4c(c3)oc(=O)c3ccccc34)CC2)c1` was tested, and the Ratio IC50 [1] was > 2, the IC50 [2] was 18 µM and the IC50 [3] was > 40 µM.
With `O=c1oc2cc(OCCN3CCN(Cc4ccccc4)CC3)ccc2c2c1CCCC2` the Ratio IC50 [1] was 24.6, the IC50 [2] was 1.3 µM and the IC50 [3] was 32 µM.
`O=c1oc2cc(OCCCCN3CCC(Cc4ccccc4)CC3)ccc2c2c1CCCC2` gave a Ratio IC50 [1] of 2.2, an IC50 [2] of 9.2 µM and an IC50 [3] of 20.1 µM.
Compound `CC(c1ccc2c(c1)oc(=O)c1ccccc12)N(C)C` (racemic) has a Ratio IC50 [1] of 1.6 and an inhibition in vivo at 1 mg/kg [4] of 70%.
For `O=c1oc2cc(OCCCCN3CCN(Cc4ccccc4)CC3)ccc2c2ccccc12`, the Ratio IC50 [1] was > 4, the IC50 [2] was 8.2 µM and the IC50 [3] was > 40 µM.
With `COc1cccc(CC2CCN(CCOc3ccc4c5c(c(=O)oc4c3)CCCC5)CC2)c1` the Ratio IC50 [1] was > 1, the IC50 [2] was 37.2 µM and the IC50 [3] was > 40 µM.
`CC(c1cc(O)cc2oc(=O)c3ccccc3c12)N(C)C` (racemic) was tested, and the Ratio IC50 [1] was > 1 and the IC50 [3] was > 40 µM.
`COc1cc(C(C)N(C)C)c2c(c1)oc(=O)c1ccccc12` (racemic) showed a Ratio IC50 [1] of 1.6.
`O=c1oc2cc(OCCCN3CCN(Cc4ccccc4)CC3)ccc2c2ccccc12` was tested, and the Ratio IC50 [1] was 4.6, the inhibition in vivo at 1 mg/kg [4] was 85% and the IC50 [2] was 0.8 µM. For the same compound, the IC50 [3] was 3.7 µM.
In the case of `CN(CCCOc1ccc2c3c(c(=O)oc2c1)CCCC3)Cc1ccccc1`, the Ratio IC50 [1] is reported as 7.6, the IC50 [2] is reported as 2.1 µM and the IC50 [3] is reported as 15.9 µM.
With `O=c1oc2cc(OCCCCN3CCN(Cc4ccccc4)CC3)ccc2c2c1CCCC2` the Ratio IC50 [1] was 2.3, the IC50 [2] was 6.4 µM and the IC50 [3] was 14.6 µM.
With `COc1cccc(CC2CCN(CCOc3ccc4c(c3)oc(=O)c3ccccc34)CC2)c1` the Ratio IC50 [1] was > 1, the IC50 [2] was 29.3 µM and the IC50 [3] was > 40 µM.
`CN(CCOc1ccc2c(c1)oc(=O)c1ccccc12)Cc1ccccc1` gave a Ratio IC50 [1] of 2.1, an IC50 [2] of 6.7 µM and an IC50 [3] of 14.1 µM.
`COc1cccc(CN(C)CCCCOc2ccc3c4c(c(=O)oc3c2)CCCC4)c1` was tested, and the Ratio IC50 [1] was > 23, the IC50 [2] was 1.7 µM and the IC50 [3] was > 40 µM.
In the case of `O=c1oc2cc(OCCN3CCC(Cc4ccccc4)CC3)ccc2c2ccccc12`, the Ratio IC50 [1] is reported as > 2, the IC50 [2] is reported as 20 µM and the IC50 [3] is reported as > 40 µM.
For `C[C@@H](c1ccc2c(c1)oc(=O)c1ccccc12)N(C)C`, the Ratio IC50 [1] was 2.1 and the inhibition in vivo at 1 mg/kg [4] was 71%.
In the case of `O=c1oc2cc(OCCCN3CCC(Cc4ccccc4)CC3)ccc2c2c1CCCC2`, the Ratio IC50 [1] is reported as > 9, the IC50 [2] is reported as 4.3 µM and the IC50 [3] is reported as > 40 µM.
`COc1cccc(CN2CCN(CCCCOc3ccc4c(c3)oc(=O)c3ccccc34)CC2)c1` was tested, and the Ratio IC50 [1] was > 1, the IC50 [2] was 21.3 µM and the IC50 [3] was > 40 µM.
`COc1cc2c(cc1OC)C(=O)C(CC1CCN(Cc3ccccc3)CC1)C2` (configuration not stated) [DONEPEZIL] gave an inhibition in vivo at 1 mg/kg [4] of 58%.
With `CCN(C)C(=O)Oc1cc(C(C)N(C)C)c2c(c1)oc(=O)c1ccccc12` (racemic) the IC50 [2] was > 40 µM and the Ratio IC50 [5] was > 4.
Work on `O=c1oc2cc(OCCCN3CCC(Cc4ccccc4)CC3)ccc2c2ccccc12` yielded a Ratio IC50 [1] of 5.2, an IC50 [2] of 4.1 µM and an IC50 [3] of 21.3 µM.
In the case of `COc1cccc(CC2CCN(CCCCOc3ccc4c(c3)oc(=O)c3ccccc34)CC2)c1`, the Ratio IC50 [1] is reported as > 1, the IC50 [2] is reported as 27.4 µM and the IC50 [3] is reported as > 40 µM.
With `COc1cccc(CN2CCN(CCOc3ccc4c(c3)oc(=O)c3ccccc34)CC2)c1` the Ratio IC50 [1] was > 3, the IC50 [2] was 11.4 µM and the IC50 [3] was > 40 µM.
In the case of `CN(CCOc1ccc2c3c(c(=O)oc2c1)CCCC3)Cc1ccccc1`, the Ratio IC50 [1] is reported as > 14, the IC50 [2] is reported as 2.8 µM and the IC50 [3] is reported as > 40 µM.
Work on `CN(CCCOc1ccc2c(c1)oc(=O)c1ccccc12)Cc1ccccc1` yielded a Ratio IC50 [1] of 1.7, an IC50 [2] of 8.5 µM and an IC50 [3] of 14.9 µM.
In the case of `COc1cccc(CN2CCN(CCOc3ccc4c5c(c(=O)oc4c3)CCCC5)CC2)c1`, the Ratio IC50 [1] is reported as > 5, the IC50 [2] is reported as 7.3 µM and the IC50 [3] is reported as > 40 µM.
In the case of `COc1cccc(CN(C)CCCCOc2ccc3c(c2)oc(=O)c2ccccc23)c1`, the Ratio IC50 [1] is reported as 2.1, the IC50 [2] is reported as 8.3 µM and the IC50 [3] is reported as 17.6 µM.
`CN(CCCCOc1ccc2c(c1)oc(=O)c1ccccc12)Cc1ccccc1` gave a Ratio IC50 [1] of 5.9, an inhibition in vivo at 1 mg/kg [4] of 62% and an IC50 [2] of 1.1 µM. The IC50 [3] was 6.5 µM.
Work on `O=c1oc2cc(OCCCN3CCN(Cc4ccccc4)CC3)ccc2c2c1CCCC2` yielded a Ratio IC50 [1] of 3.4, an inhibition in vivo at 1 mg/kg [4] of 58% and an IC50 [2] of 0.9 µM. For the same compound, the IC50 [3] was 3.1 µM.
`COc1cccc(CC2CCN(CCCCOc3ccc4c5c(c(=O)oc4c3)CCCC5)CC2)c1` showed a Ratio IC50 [1] of 2, an IC50 [2] of 13.7 µM and an IC50 [3] of 27.8 µM.
Compound `CC(c1cc(O)c2c(c1)oc(=O)c1ccccc12)N(C)C` (racemic) has an inhibition in vivo at 1 mg/kg [4] of 49% and a Ratio IC50 [5] of 4.5.
In the case of `COc1cccc(CN(C)CCOc2ccc3c4c(c(=O)oc3c2)CCCC4)c1`, the Ratio IC50 [1] is reported as > 6, the IC50 [2] is reported as 6 µM and the IC50 [3] is reported as > 40 µM.
For `COc1cccc(CN(C)CCCOc2ccc3c4c(c(=O)oc3c2)CCCC4)c1`, the Ratio IC50 [1] was > 14, the IC50 [2] was 2.7 µM and the IC50 [3] was > 40 µM.
For `CN(CCCCOc1ccc2c3c(c(=O)oc2c1)CCCC3)Cc1ccccc1`, the Ratio IC50 [1] was 18.9, the inhibition in vivo at 1 mg/kg [4] was 65% and the IC50 [2] was 1 µM. It also gave an IC50 [3] of 18.9 µM.
`COc1cccc(CN(C)CCOc2ccc3c(c2)oc(=O)c2ccccc23)c1` was tested, and the Ratio IC50 [1] was 1.8, the IC50 [2] was 18.4 µM and the IC50 [3] was 33.2 µM.
